Values after ≈ are worked out from the molar mass of the structure shown. Active and inactive are the calls of the source. No cut-off for these calls is given here.
Assays:
Candida albicans [1] = experiment: Antifungal activity against Candida albicans isolate g5 grown in RPMI 1640 medium incubated for 24 hrs by microdilution method; format: functional; conditions: isolate g5, 24 h
Method in brief: (§1)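 C. albicans standard strain SC5314 and clinical isolates g5 and 17# tested by broth microdilution in YNB or RPMI 1640 medium. Plates incubated at 35 °C for up to 72 h, with visual readings taken at 24 h. MIC taken as the lowest concentration preventing visible growth.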

[2] = tested on: Brassica rapa subsp. oleifera; experiment: Herbicidal activity against Brassica campestris L assessed as inhibition of rape root growth at 10 mg/l root growth incubated for 48 hrs relative to control; format: functional
Method in brief: (§2)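 Rape seeds soaked in distilled water for 4 h, then placed on filter paper wetted with inhibitor solution, 15 seeds per 6-cm dish. Germinated in the dark at 28 °C for 48 h. Mean length of 10 roots per plate measured.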

Candida albicans [3] = experiment: Antifungal activity against Candida albicans isolate 17 grown in RPMI 1640 medium incubated for 24 hrs by microdilution method; format: functional; conditions: isolate 17, 24 h; method in brief: as §1
[4] = tested on: Brassica rapa subsp. oleifera; experiment: Herbicidal activity against Brassica campestris L assessed as inhibition of rape root growth at 100 mg/l root growth incubated for 48 hrs relative to control; format: functional; method in brief: as §2
Candida albicans [5] = experiment: Inhibition of Candida albicans AHAS catalytic subunit at 100 uM using pyruvate as substrate measured after 30 mins by colorimetric method relative to control
Method in brief: (§3)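 Colorimetric assay in 50 mM potassium phosphate pH 7.0 with 50 mM pyruvate, 1 mM thiamine diphosphate, 10 mM MgCl2 and 10 μM FAD. Incubated 30 min at 37 °C for plant AHAS and 30 °C for fungal AHAS. Acetolactate formed was then quantified.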

Arabidopsis thaliana [6] = experiment: Inhibition of Arabidopsis thaliana AHAS catalytic subunit using pyruvate as substrate at 100 uM measured after 30 mins by colorimetric method relative to control; method in brief: as §3
Amaranthus retroflexus [7] = experiment: Pre-emergence herbicidal activity against Amaranthus retroflexus assessed as reduction in growth at 300g/ha measured after 24 days by green house pot method relative to control; format: functional; conditions: 576 h
Echinochloa crus-galli [8] = experiment: Post-emergence herbicidal activity against Echinochloa crus-galli assessed as reduction in growth at 300g/ha measured after 24 days by green house pot method relative to control; format: functional; conditions: 576 h
Echinochloa crus-galli [9] = experiment: Pre-emergence herbicidal activity against Echinochloa crus-galli assessed as reduction in growth at 300g/ha measured after 24 days by green house pot method relative to control; format: functional; conditions: 576 h
Tobacco mosaic virus [10] = experiment: Antiviral activity against Tobacco mosaic virus inoculated in Nicotiana tabacum leaves assessed as passivation by measuring local lesion numbers at 100 mg/l pre-incubated with virus for 30 mins followed by inoculation and measured up to 4 days; format: functional
Method in brief: (§4)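 Passivation assay: TMV mixed with an equal volume of compound solution for 30 min, then rubbed onto the left half of N. tabacum L. leaves. The right half received virus mixed with solvent as control. Local lesions counted 3–4 days after inoculation. Compounds tested at 500 or 100 mg/L.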

Candida albicans [11] = experiment: Antifungal activity against Candida albicans isolate g5 grown in YNB medium incubated for 24 hrs by microdilution method; format: functional; conditions: isolate g5, 24 h; method in brief: as §1
Candida albicans [12] = experiment: Antifungal activity against Candida albicans SC5314 grown in RPMI 1640 medium incubated for 24 hrs by microdilution method; format: functional; conditions: SC5314, 24 h; method in brief: as §1
Digitaria adscendens [13] = experiment: Pre-emergence herbicidal activity against Digitaria adscendens assessed as reduction in growth at 300g/ha measured after 24 days by green house pot method relative to control; format: functional; conditions: 576 h
Digitaria adscendens [14] = experiment: Post-emergence herbicidal activity against Digitaria adscendens assessed as reduction in growth at 300g/ha measured after 24 days by based green house pot method relative to control; format: functional; conditions: 576 h
[15] = tested on: Brassica rapa subsp. oleifera; experiment: Pre-emergence herbicidal activity against Brassica campestris assessed as reduction in growth at 300g/ha measured after 24 days green house pot method relative to control; format: functional; conditions: 576 h
Arabidopsis thaliana [16] = experiment: Inhibition of Arabidopsis thaliana AHAS catalytic subunit using pyruvate as substrate at 10 uM measured after 30 mins by colorimetric method relative to control; method in brief: as §3
Amaranthus retroflexus [17] = experiment: Post-emergence herbicidal activity against Amaranthus retroflexus assessed as reduction in growth at 300g/ha measured after 24 days by green house pot method relative to control; format: functional; conditions: 576 h
Candida albicans [18] = experiment: Antifungal activity against Candida albicans isolate 17 grown in YNB medium incubated for 24 hrs by microdilution method; format: functional; conditions: isolate 17, 24 h; method in brief: as §1
Candida albicans [19] = experiment: Antifungal activity against Candida albicans SC5314 grown in YNB medium incubated for 24 hrs by microdilution method; format: functional; conditions: SC5314, 24 h; method in brief: as §1
[20] = tested on: Brassica rapa subsp. oleifera; experiment: Post-emergence herbicidal activity against Brassica campestris assessed as reduction in growth at 300g/ha measured after 24 days by green house pot method relative to control; format: functional; conditions: 576 h
Candida albicans [21] = experiment: Inhibition of Candida albicans AHAS catalytic subunit at 10 uM using pyruvate as substrate measured after 30 mins by colorimetric method relative to control; method in brief: as §3
Tobacco mosaic virus [22] = experiment: Antiviral activity against Tobacco mosaic virus inoculated in Nicotiana tabacum leaves assessed as passivation by measuring local lesion numbers at 500 mg/l pre-incubated with virus for 30 mins followed by inoculation and measured up to 4 days; format: functional; method in brief: as §4
Mythimna separata [23] = experiment: Insecticidal activity against Mythimna separata assessed as larval mortality at 10 mg/l by leaf-dip method; format: functional
[24] = Inhibition of SARS coronavirus M protease using AVLQSGFRKK as substrate by FRET assay; set-up: species or system Severe acute respiratory syndrome-related coronavirus
Method in brief: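 Purified SARS-CoV Mpro assayed by FRET. Protein, compound and substrate were preheated at 37 °C and oscillated. Fluorescence (ex 320/em 405 nm) was read every 5 s for 200 reads. IC50 from V0/V = 1+[I]/IC50.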

Phytophthora capsici = experiment: Antifungal activity against Phytophthora capsici assessed as reduction in growth at 50 mg/l by mycelium growth rate method relative to control; format: functional
Method in brief: (§5)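 Mycelium growth rate method against S. sclerotiorum, P. capsici, P. piricola, R. cerealis, W. anthracnose and R. bakanae. Each compound tested at 50 mg/L, with chlorothalonil and PTB as controls. Relative inhibitory ratio (%) calculated from mycelial growth.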

[25] = tested on: Severe acute respiratory syndrome-related coronavirus; experiment: Inhibition of SARS coronavirus M protease using AVLQSGFRKK as substrate at 20 uM by FRET assay relative to control
Method in brief: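 Purified SARS-CoV Mpro assayed by FRET. Protein, compound and substrate were preheated at 37 °C and oscillated. Fluorescence (ex 320/em 405 nm) was read every 5 s for 200 reads.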

Ceratobasidium cereale = experiment: Antifungal activity against Rhizoctonia cerealis assessed as reduction in growth at 50 mg/l by mycelium growth rate method relative to control; format: functional; method in brief: as §5
[26] = Cytotoxicity against HEK293T cells assessed as reduction in cell growth incubated for 48 hrs by MTT assay; format: cell-based, HEK-293T; conditions: human
Method in brief: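 293T cells in logarithmic phase seeded at 12000 cells/well overnight, then exposed to a range of compound concentrations for 48 h. MTT added for a further 4 h, formazan dissolved in DMSO, and OD570 read. CC50 is the concentration reducing viability by 50%.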

Fusarium fujikuroi = experiment: Antifungal activity against Gibberella fujikuroi assessed as reduction in growth at 50 mg/l by mycelium growth rate method relative to control; format: functional; method in brief: as §5
Sclerotinia sclerotiorum = experiment: Antifungal activity against Sclerotinia sclerotiorum assessed as reduction in growth at 50 mg/l by mycelium growth rate method relative to control; format: functional; method in brief: as §5
Colletotrichum = experiment: Antifungal activity against Colletotrichum (W. anthracnose) assessed as reduction in growth at 50 mg/l by mycelium growth rate method relative to control; format: functional; method in brief: as §5
[27] = tested on: Botryosphaeria berengeriana; experiment: Antifungal activity against Physalospora pyricola assessed as reduction in growth at 50 mg/l by mycelium growth rate method relative to control; format: functional; method in brief: as §5
Mythimna separata [28] = experiment: Insecticidal activity against Mythimna separata assessed as larval mortality at 600 mg/l by leaf-dip method; format: functional

Compound	MIC (Candida albicans [1]) [µg/mL]	inhibition (INH) [2] [%]	MIC (Candida albicans [3]) [µg/mL]	inhibition (INH) [4] [%]	inhibition (Candida albicans [5]) [%]	inhibition (Arabidopsis thaliana [6]) [%]	MIC (Candida albicans [11]) [µg/mL]	MIC (Candida albicans [12]) [µg/mL]	inhibition (Arabidopsis thaliana [16]) [%]	MIC (Candida albicans [18]) [µg/mL]	MIC (Candida albicans [19]) [µg/mL]	inhibition (Candida albicans [21]) [%]	inhibition at 500 µg/mL (Tobacco mosaic virus [22]) [%]	other results
COc1cc(OC)nc(Sc2ccc(F)cc2C(=O)O)n1	100 (≈ 322 µM)	72	25 (≈ 80.6 µM)	86	97.7	100	25 (≈ 80.6 µM)	100 (≈ 322 µM)	70.1	3.12 (≈ 10.1 µM)	25 (≈ 80.6 µM)	73.7	47	inhibition at 300 g/ha (Amaranthus retroflexus [7]): 61.1%; inhibition at 300 g/ha (Echinochloa crus-galli [8]): 24.3%; inhibition at 300 g/ha (Echinochloa crus-galli [9]): 13.8%; inhibition at 100 µg/mL (Tobacco mosaic virus [10]): 11.4%; inhibition at 300 g/ha (Digitaria adscendens [13]): 0%; inhibition at 300 g/ha (Digitaria adscendens [14]): 33%; inhibition at 300 g/ha [15]: 85.2%; inhibition at 300 g/ha (Amaranthus retroflexus [17]): 50.6%; inhibition at 300 g/ha [20]: 75.8%
CNC(=O)c1cc(Cl)cc(C)c1NC(=O)c1cc(Br)nn1-c1ncccc1Cl [CHLORANTRANILIPROLE]														mortality at 10 µg/mL (Mythimna separata [23]): 100%
COc1nc(OC)nc(Sc2ccc(Br)cc2C#N)n1	> 100	0	> 100	14	81.1	85.5	> 100	> 100	57.3	> 100	> 100	37.4	0	IC50 [24]: 4.54 µM; inhibition at 50 µg/mL (Phytophthora capsici): 8.3%; inhibition (Tobacco mosaic virus [10]): inactive; inhibition [25]: 100%; inhibition at 50 µg/mL (Ceratobasidium cereale): 66.7%; CC50 at 48 h [26]: 53.5 µM; inhibition at 50 µg/mL (Fusarium fujikuroi): 30.3%; inhibition at 50 µg/mL (Sclerotinia sclerotiorum): 19.4%; inhibition at 50 µg/mL (Colletotrichum): 21.4%; inhibition at 50 µg/mL [27]: 70.3%; mortality at 600 µg/mL (Mythimna separata [28]): 20%
